Assay results taken from ChEMBL document CHEMBL1128200, “(R)-(+)-N-[3-[5-[(4-fluorophenyl)methyl]-2-thienyl]-1-methyl- 2-propynyl]-N-hydroxyurea (ABT-761), a second-generation 5-lipoxygenase inhibitor” (J Med Chem, 1995).

Assays:
[1] = molecular target: T1, Polyunsaturated fatty acid 5-lipoxygenase (Homo sapiens, UniProt P09917); assay: (§1) 5-lipoxygenase Inhibitory activity was measured by enzyme immunoassay using human whole blood stimulated with calcium ionophore (A23187) and LTB4 (leukotriene B4); assay type: tissue-based
T1 sequence (P09917 whole entry): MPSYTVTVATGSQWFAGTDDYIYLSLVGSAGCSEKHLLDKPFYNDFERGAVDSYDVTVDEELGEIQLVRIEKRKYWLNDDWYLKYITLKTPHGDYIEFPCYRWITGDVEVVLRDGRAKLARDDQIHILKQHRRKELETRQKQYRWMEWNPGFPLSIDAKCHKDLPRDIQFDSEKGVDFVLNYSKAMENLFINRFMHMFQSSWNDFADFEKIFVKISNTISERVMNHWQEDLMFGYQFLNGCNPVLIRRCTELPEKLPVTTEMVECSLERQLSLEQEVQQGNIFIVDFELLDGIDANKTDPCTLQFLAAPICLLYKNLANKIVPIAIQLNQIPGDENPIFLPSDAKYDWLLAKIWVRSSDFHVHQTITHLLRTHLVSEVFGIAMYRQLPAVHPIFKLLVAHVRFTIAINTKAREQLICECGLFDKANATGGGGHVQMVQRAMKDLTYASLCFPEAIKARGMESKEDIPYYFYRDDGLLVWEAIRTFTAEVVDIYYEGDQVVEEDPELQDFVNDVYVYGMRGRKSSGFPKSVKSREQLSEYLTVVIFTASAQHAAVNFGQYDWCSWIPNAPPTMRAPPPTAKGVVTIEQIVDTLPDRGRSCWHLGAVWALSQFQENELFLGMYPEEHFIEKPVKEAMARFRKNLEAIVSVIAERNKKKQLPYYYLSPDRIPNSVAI
Method in brief: (§2)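 Heparinized human blood (20 USP units/mL) preincubated with drug or vehicle 15 min at 37 °C, then stimulated with calcium ionophore A23187; LTB4 in extracts quantified by EIA. IC50 estimated by linear regression; means of at least duplicate, mostly triplicate determinations.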

Rattus norvegicus = assay: Compound was evaluated in vivo for the rat anaphylaxis leukotriene formation at an oral dose of 30 umol/kg; assay type: functional
Method in brief: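 Male Sprague-Dawley rats passively sensitized ip with rabbit anti-BSA antiserum; 3 h later challenged ip with 4 mg BSA in PBS. Drug given by oral gavage 1 h before challenge; killed 15 min post-challenge, peritoneal fluid collected, methanol-extracted, LTE4 measured by EIA. 8 rats/group; percent inhibition versus control group mean.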

Monkey = conditions: Cercopithecidae; Liver
[2] = Oral bioavailability was determined in mouse; assay type: ADME, organism-based; conditions: in vivo
[3] = Oral bioavailability was determined in dog; assay type: ADME, organism-based, Canis lupus familiaris; conditions: in vivo
[4] = Oral bioavailability was determined in guinea pig; assay type: ADME, organism-based, Cavia porcellus; conditions: in vivo
[5] = Oral bioavailability in rat; assay type: ADME, organism-based; conditions: in vivo
[6] = Oral bioavailability was determined in cynomolgus monkey; assay type: ADME, organism-based, Macaca fascicularis; conditions: in vivo
[7] = molecular target: T2, Polyunsaturated fatty acid 5-lipoxygenase (Homo sapiens) (UniProt P09917); assay: as §1; assay type: tissue-based; conditions: concentration not given here; method in brief: as §2
T2 sequence (whole entry): T1 sequence (P09917 whole entry)

SMILES: CC(C#Cc1ccc(Cc2ccc(F)cc2)s1)N(O)C(N)=O (configuration not stated)
- IC50 [1]: 200 nM
- ED50 (Rattus norvegicus): 5.6 mg/kg

SMILES: NC(=O)N(O)CC#Cc1ccc(Cc2ccc(F)cc2)s1
- IC50 [1]: 70 nM
- GT rate (Monkey): 0.05
- inhibition in vivo at 30 µmol/kg (Rattus norvegicus): 78%

SMILES: CC(C#Cc1ccc(Oc2ccc(F)cc2)o1)N(O)C(N)=O (configuration not stated)
- IC50 [1]: 80 nM
- GT rate (Monkey): 0.02
- ED50 (Rattus norvegicus): 1.2 mg/kg

SMILES: CC(c1cc2ccccc2s1)N(O)C(N)=O (configuration not stated) [ZILEUTON]
- GT rate (Monkey): 0.12
- ED50 (Rattus norvegicus): 4.4 mg/kg

SMILES: C[C@H](C#Cc1ccc(Oc2ccc(F)cc2)o1)N(O)C(N)=O
- IC50 [1]: 80 nM
- GT rate (Monkey): 0.01
- ED50 (Rattus norvegicus): 1.4 mg/kg

SMILES: CC(/C=C\c1ccc(Oc2ccc(F)cc2)o1)N(O)C(N)=O (configuration not stated)
- GT rate (Monkey): 2.4

SMILES: C[C@H](C#Cc1ccc(Cc2ccc(F)cc2)s1)N(O)C(N)=O [ATRELEUTON]
- bioavailability [2]: 100%
- bioavailability [3]: 95%
- bioavailability [4]: 90%
- ED50 (Rattus norvegicus): 2.8 mg/kg
- bioavailability [5]: 60%
- bioavailability [6]: 90%

SMILES: C[C@@H](C#Cc1ccc(Oc2ccc(F)cc2)o1)N(O)C(N)=O
- IC50 [1]: 50 nM
- GT rate (Monkey): 0.05
- ED50 (Rattus norvegicus): 1.5 mg/kg

SMILES: C[C@@H](C#Cc1ccc(Cc2ccc(F)cc2)s1)N(O)C(N)=O
- IC50 [1]: 200 nM
- ED50 (Rattus norvegicus): 2.1 mg/kg

SMILES: CC(/C=C/c1ccc(Oc2ccc(F)cc2)o1)N(O)C(N)=O (configuration not stated)
- GT rate (Monkey): 0.07

SMILES: NC(=O)N(O)CC#Cc1ccc(Oc2ccc(F)cc2)o1
- IC50 [1]: 60 nM
- GT rate (Monkey): 0.03
- inhibition in vivo at 30 µmol/kg (Rattus norvegicus): 70%

SMILES: CC(c1ccc(Oc2ccc(F)cc2)o1)N(O)C(N)=O (configuration not stated)
- GT rate (Monkey): 0.31
- inhibition in vivo at 30 µmol/kg (Rattus norvegicus): 0%
- inhibition [7]: 58%
